Key:
[1] = Cytotoxicity against human PC3 cells after 72 hrs by MTT assay; type: functional; settings: PC-3, 72 h
Outline: (§1)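 CCRF-CEM, HT-29, PC-3 and HTB-54 cells grown in RPMI 1640 with 10% foetal calf serum, 2 mM L-glutamine, penicillin/streptomycin, 10 mM HEPES (pH 7.4). Five concentrations, 0.01–100 μM, 72 h at 37 °C, 5% CO2; MTT read-out. GI50, TGI and LC50 versus untreated controls; at least 3 independent experiments in quadruplicate.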

MCF7 = assay: Cytotoxicity against human MCF7 cells after 72 hrs by MTT assay; type: functional; settings: MCF7, 72 h; for CC50: read-out: LC50 (the source's name)
Outline: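 MCF-7 cells grown in EMEM with 10% foetal calf serum, 2 mM L-glutamine, 100 units/mL penicillin, 100 µg/mL streptomycin. Exposed to five concentrations between 0.01 and 100 μM for 72 h, 37 °C, humidified 5% CO2; MTT read-out. GI50, TGI, LC50 relative to untreated controls; ≥3 independent experiments in quadruplicate.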

HT-29 = assay: Cytotoxicity against human HT-29 cells after 72 hrs by MTT assay; type: functional; settings: HT-29, 72 h; outline: as §1
[2] = Cytotoxicity against human BEAS2B cells after 72 hrs by MTT assay; type: cell-based, BEAS-2B; settings: for GI50 at 72 h: BEAS2B cells; for LC50 / TGI: beas-2b, 72 h
Outline: (§2)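 Non-malignant lines: 184B5 (normal breast) in Hams F-12/DMEM (50:50) with published supplements; BEAS-2B (bronchial epithelium) in Hams F-12/DMEM (50:50) with 10% foetal calf serum, 2 mM L-glutamine, penicillin/streptomycin. Compounds at five concentrations, 0.01–100 μM, 72 h, 37 °C, 5% CO2; MTT read-out. GI50, TGI, LC50 relative to untreated controls; ≥3 independent experiments in quadruplicate.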

[3] = Antioxidant activity assessed as ABTS radical scavenging activity at 0.1 mg/ml after 6 mins; type: physicochemical; settings: 0.1 h
Outline: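 Diluted with 50% ethanol to A741 0.700 ± 0.02. A741 decrease read after 6 min against a 50% ethanol blank. % scavenged relative to a vehicle-plus-radical control. Quadruplicate.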

[4] = Cytotoxicity against human 184B5 cells after 72 hrs by MTT assay; type: cell-based; settings: for GI50 at 72 h: 184B5 cells; for LC50 / TGI: 184b5, 72 h; outline: as §2
[5] = Cytotoxicity against human HTB-54 cells after 72 hrs by MTT assay; type: functional; settings: HTB-54, 72 h; for CC50: read-out: LC50 (the source's name); outline: as §1
CCRF-CEM = assay: Cytotoxicity against human CCRF-CEM cells after 72 hrs by MTT assay; type: functional; outline: as §1
[6] = Antioxidant activity assessed as ABTS radical scavenging activity by measuring Trolox equivalent antioxidant capacity after 6 mins; type: physicochemical; settings: 0.1 h
Outline: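 ABTS dissolved in deionized water at 1 mg/mL, oxidised to radical cation with potassium persulfate (2.45 mM final), kept overnight at room temperature in dark, then diluted with 50% ethanol to A741 = 0.700 ± 0.02. Compound (1 mg/mL ethanol stock) added 1:10 (0.1 mg/mL); A741 decrease read after 6 min against 50% ethanol blank. Trolox positive control; quadruplicate; TEAC from calibration curve.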

[7] = Antioxidant activity assessed as DPPH radical scavenging activity at 0.5 mg/ml after 180 mins; type: physicochemical; settings: 3 h
Outline: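 Compounds in absolute ethanol, serially diluted from 1 mg/mL, mixed 1:1 with […] in ethanol. Final range 0.016–0.5 mg/mL, 6 concentrations. Incubated at 37 °C in the dark, with decolourisation followed at 517 nm at several time intervals. % scavenged = (A vehicle control − A sample)/A control × 100. Quadruplicate; mean ± SD.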

Compound | GI50 [1] [µM] | LC50 (concentration causing 50% net cell kill) [1] [µM] | TGI [1] [µM] | GI50 (MCF7) [µM] | TGI (MCF7) [µM] | CC50 (MCF7) [µM] | GI50 (HT-29) [µM] | LC50 (HT-29) [µM] | TGI (HT-29) [µM] | GI50 at 72 h [2] [µM] | LC50 [2] [µM] | TGI [2] [µM] | GI50 at 72 h [4] [µM] | LC50 [4] [µM] | TGI [4] [µM] | GI50 [5] [µM] | TGI [5] [µM] | CC50 [5] [µM] | GI50 (CCRF-CEM) [µM] | LC50 (CCRF-CEM) [µM] | further results
N#C[Se]c1ccc(NC(=O)Oc2ccc(Cl)cc2)cc1 | 6.4 | 57.9 | 18.7 | 6 | 26.3 | 63.6 | 11.8 | 68.7 | 40.3 | 9.3 | 68.7 | 38 | 5.6 | 59.8 | 19.9 | 13.8 | 41.4 | 69 | 18.3 | 71.8 | inhibition (INH) [3]: > 25%; TGI (CCRF-CEM): 45.1 µM; Activity [6]: 37.6 µg/µL
Cc1ccc(OC(=O)Nc2ccc([Se][Se]c3ccc(NC(=O)Oc4ccc(C)cc4)cc3)cc2)cc1 | 4.4 | 64.8 | 28.2 | 6.9 | 37.7 | 74 | 7.9 | 70.9 | 39.4 | 0.7 | 61.8 | 19.2 | 3.5 | 37.2 | 7.6 | 24.9 | 57 | 89.1 | 21.4 | 75.6 | inhibition (INH) [7]: > 50%; TGI (CCRF-CEM): 48.5 µM
CCCOC(=O)Nc1ccc([Se][Se]c2ccc(NC(=O)OCCC)cc2)cc1 | 18.4 | 71.5 | 45 | 31.7 | 55.8 | 80 | 18.3 | 76.1 | 47.2 | 14.4 | 72.2 | 43.3 | 7.2 | 62 | 24.5 | 48.5 | 68.4 | 88.3 | 4.3 | 49.1 | inhibition (INH) [3]: 22.5%; inhibition (INH) [7]: 52.4%; TGI (CCRF-CEM): 8.8 µM; Activity [6]: 14.5 µg/µL
CC(C)COC(=O)Nc1ccc([Se]C#N)cc1 | 21.6 | 73 | 47.3 | 18.1 | 45.5 | 73 | 8.1 | 63.7 | 31.3 | 26.9 | 72.1 | 49.5 | 5.8 | 60.9 | 21.6 | 27.1 | 51.2 | 75.4 | 9.3 | 68.7 | inhibition (INH) [7]: 27.1%; TGI (CCRF-CEM): 38.3 µM; Activity [6]: 5.09 µg/µL
CCCCCCOC(=O)Nc1ccc([Se][Se]c2ccc(NC(=O)OCCCCCC)cc2)cc1 | 0.6 | 66.7 | 25.7 | 15.8 | 52.9 | 89.9 | 11 | 74.2 | 42.6 | 0.01 | 51.8 | 6.9 | 4.6 | 53.4 | 9.8 | 31 | 54.3 | 77.2 | 6.2 | 67.3 | inhibition (INH) [7]: < 16%; TGI (CCRF-CEM): 34.4 µM
O=C(Nc1ccc([Se][Se]c2ccc(NC(=O)OCc3ccccc3)cc2)cc1)OCc1ccccc1 | 0.1 | 70.4 | 33.5 | 5.2 | 38.6 | 74.5 | 1.8 | 69 | 35.4 | 0.01 | 58.5 | 17.3 | 0.1 | 36.2 | 5.8 | 23.8 | 50.9 | 78 | 6.4 | 67.9 | inhibition (INH) [7]: 7.4%; TGI (CCRF-CEM): 34.6 µM
N#C[Se]c1ccc(NC(=O)OCc2ccccc2)cc1 | 3.7 | 62.5 | 27.8 | 8.7 | 38.8 | 68.9 | 13.3 | 69.1 | 41.2 | 0.1 | 66.6 | 34.4 | 5 | 60.7 | 21.9 | 27.6 | 50.8 | 74 | 23.2 | 73.7 | inhibition (INH) [7]: 3.7%; TGI (CCRF-CEM): 48.4 µM; Activity [6]: 6.74 µg/µL
N#C[Se]c1ccc(NC(=O)Oc2ccc(F)cc2)cc1 | 11.8 | 69 | 40.4 | 8.3 | 33.3 | 65.7 | 8.8 | 66.5 | 37.6 | 19.8 | 71.4 | 45.6 | 6.9 | 64.4 | 29.5 | 25 | 48.4 | 71.9 | 12.6 | 71.1 | inhibition (INH) [3]: > 25%; TGI (CCRF-CEM): 41.9 µM; Activity [6]: 20.8 µg/µL
CCCCCCOC(=O)Nc1ccc([Se]C#N)cc1 | 17.3 | 72 | 44.6 | 6.6 | 30.5 | 63.9 | 10.7 | 69.9 | 40.3 | 2.8 | 68 | 35.9 | 4.6 | 60.1 | 20 | 23.6 | 48.5 | 73 | 19.7 | 72.7 | inhibition (INH) [7]: > 25%; TGI (CCRF-CEM): 46.2 µM
N#C[Se]c1ccc(NC(=O)OCC2c3ccccc3-c3ccccc32)cc1 | 2 | 70 | 34.3 | 7.6 | 34.6 | 67 | 15.5 | 70.2 | 42.8 | 7.9 | 68.2 | 38.4 | 5.5 | 62.5 | 25.8 | 23.8 | 48.4 | 73 | 7.5 | 66.7 | inhibition (INH) [7]: > 25%; TGI (CCRF-CEM): 34.2 µM; Activity [6]: 7.02 µg/µL
O=C(Nc1ccc([Se][Se]c2ccc(NC(=O)Oc3ccccc3)cc2)cc1)Oc1ccccc1 | 5.3 | 62.9 | 27.2 | 8 | 36.7 | 69 | 13 | 70.2 | 41.6 | 1.4 | 50.7 | 8.6 | 4.5 | 48.9 | 9 | 22.7 | 56.2 | 89.8 | 22.4 | 73.7 | inhibition (INH) [7]: 66.9%; TGI (CCRF-CEM): 48.1 µM

— ChEMBL document CHEMBL3399918, “In vitro radical scavenging and cytotoxic activities of novel hybrid selenocarbamates” (Bioorg Med Chem, 2015)
